Data as given in ChEMBL document CHEMBL3227978, “Azetidine derivatives of tricyclic antidepressant agents” (J Med Chem, 1979).

Columns and labels:
Mus musculus [1] = assay: Anticonvulsant activity in po dosed ICEM:CET (SPF Caw) mouse assessed as antagonism of pentylenetetrazole-induced flexor-extensor tonic convulsions administered via gavage 30 mins before pentylenetetrazole challenge; type: functional
Summary of the method: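 Male mice, 18-22 g, dosed orally by gavage in 0.5% Methocel (0.1 mL/10 g), starting at a 50 mg/kg screening dose, then graded doses. Pentylenetetrazole 130 mg/kg ip given 30 min later. Ten mice per dose and for controls. Dose preventing flexor-extensor tonic convulsions in 50% of animals read from dose-response curves (ED50).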

Mus musculus [2] = assay: Antidepressant activity in po dosed ICEM:CET (SPF Caw) mouse assessed as antagonism of reserpine-induced hypothermia administered via gavage 30 mins before reserpine challenge measured 4 hrs after reserpine treatment; type: functional
Summary of the method: (§1)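 Groups of ten male mice (18-22 g), fasted 9 h with water until 2 h pre-test. Oral gavage in 0.5% Methocel at doses below the 25 mg/kg screen, 30 min before reserpine 2.5 mg/kg ip. Blepharospasm scored blind at 1 h, rectal temperature at 4 h. ED50 estimated by eye-fit linear plots on semilogarithmic paper.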

Mus musculus [3] = assay: Antidepressant activity in po dosed ICEM:CET (SPF Caw) mouse assessed as antagonism of reserpine-induced blepharospasm administered via gavage 30 mins before reserpine challenge measured 1 hr after reserpine treatment; type: functional; conditions: Mus musculus, ICEM:CET(SPF Caw), po; read-out: ED50; summary of the method: as §1
[4] = Orientative acute toxicity in po dosed ICEM:CET (SPF Caw) mouse administered via gavage measured for 60 mins after drug dosing by Irwin's test; type: organism-based; conditions: ICEM:CET (SPF Caw), in vivo
Summary of the method: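 Male ICEM:CET (SPF Caw) mice, 18-22 g. Oral gavage, suspended or dissolved in 0.5% Methocel at 0.1 mL/10 g body weight. Doses of at least 25, 50, 100, 200, 400 and 800 mg/kg, four animals per dose. Animals were observed closely for 60 min after dosing during Irwin's symptomatologic test, and an approximate LD50 was estimated.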

[5] = Mus musculus, ICEM:CET(SPF Caw), po, read-out: ED50

| Structure (SMILES) | ED50 (Mus musculus [1]; [5]) [mg/kg] | ED50 (Mus musculus [2]; [5]) [mg/kg] | ED50 (Mus musculus [3]) [mg/kg] | LD50 at 1 h [4] [mg/kg] | ED50 (Mus musculus [1]) [mg/kg] | ED50 (Mus musculus [2]) [mg/kg] |
| --- | --- | --- | --- | --- | --- | --- |
| CNC1CN(C2c3ccccc3CSc3ccc(Cl)cc32)C1 (stereo unspecified) | > 50 | > 25 | > 25 | 400 |  |  |
| CC(C)(C)NC1CN(C2c3ccccc3CCc3ccccc32)C1 | 28.7 | > 25 | > 25 | 400 |  |  |
| CNC1CN(C2CCCCc3ccccc32)C1 (stereo unspecified) | 48 | > 25 | > 25 | 400 |  |  |
| c1ccc2c(c1)CCc1ccccc1C2N1CC(n2ccnc2)C1 | 17.7 | > 25 | > 25 | 200 |  |  |
| CNCC1CCN1C1c2ccccc2CCc2ccccc21 (stereo unspecified) | > 50 | > 25 | > 25 | > 800 |  |  |
| CN(C)CCCN1c2ccccc2CCc2ccccc21.Cl [IMIPRAMINE HYDROCHLORIDE] | 19.4 | 12.3 | 1.6 | 200 |  |  |
| c1ccc2c(c1)CCc1ccccc1C2N1CC(N2CCOCC2)C1 | 46.9 | > 25 | 17 | > 800 |  |  |
| CNC1CN(C(c2ccccc2)c2ccccc2)C1 | 9.6 | > 25 | 3.5 | 200 |  |  |
| CN(C)C1CN(C2c3ccccc3COc3ccc(Cl)cc32)C1 (stereo unspecified) | > 50 | > 25 | > 25 | 100 |  |  |
| CNC1(c2ccccc2)CN(C2c3ccccc3CCc3ccccc32)C1 | > 50 | > 25 | > 25 | > 400 |  |  |
| CN(C)C1CN(C2c3ccccc3C3(CC3)c3ccccc32)C1 | 24.3 | 16.5 | 7.2 | 200 |  |  |
| CNC1CN(C2c3ccccc3CSc3ccccc32)C1 (stereo unspecified) | 14.7 | > 25 | 12 | 200 |  |  |
| c1ccc2c(c1)CCc1ccccc1C2N1CC(NC2CCCCC2)C1 | > 50 | > 25 | > 25 | 400 |  |  |
| CNC1CN(C2c3ccccc3COc3ccccc32)C1.O=C(O)/C=C/C(=O)O (single isomer, unassigned; (+)) |  |  | 1 | 200 | 14 | 4.9 |
| CC(C)NC1CN(C2c3ccccc3CCc3ccccc32)C1 | 23.3 | 8.5 | 6.5 | 200 |  |  |
| CNC1CN(C2c3ccccc3C=Cc3ccccc32)C1 | > 50 | > 25 | > 25 | 200 |  |  |
| CNC1CN(C2c3ccccc3COc3ccccc32)C1 (stereo unspecified) | 21.5 | 15 | 2.6 | 200 |  |  |

| Structure (SMILES) | ED50 (Mus musculus [1]; [5]) [mg/kg] | ED50 (Mus musculus [2]; [5]) [mg/kg] | ED50 (Mus musculus [3]) [mg/kg] | LD50 at 1 h [4] [mg/kg] | ED50 (Mus musculus [1]) [mg/kg] | ED50 (Mus musculus [2]) [mg/kg] |
| --- | --- | --- | --- | --- | --- | --- |
| CC(C)NC1CN(C2c3ccccc3COc3ccccc32)C1 (stereo unspecified) | 27 | 24.5 | 3.9 | 200 |  |  |
| CNC1CN(C2c3ccccc3C3(CC3)c3ccccc32)C1 | 18.5 | 11.4 | 4.4 | 200 |  |  |
| CN(C)C1CN(C2c3ccccc3CCc3ccccc32)C1 | 21.5 | 12.5 | 7 | 400 |  |  |
| C#CCN(CC#C)C1CN(C2c3ccccc3CCc3ccccc32)C1 | 38 | 21 | > 25 | > 800 |  |  |
| CNC1CN(C2c3ccccc3CCc3ccc(OC)cc32)C1 (stereo unspecified) | > 50 | > 25 | 14 | 200 |  |  |
| CN(C)C1CN(C2c3ccccc3CSc3ccccc32)C1 (stereo unspecified) | 19 | > 25 | > 25 | 400 |  |  |
| CNCC1CN(C2c3ccccc3CCc3ccccc32)C1 | > 50 | > 25 | > 25 | 200 |  |  |
| CN(C)C1CN(C2c3ccccc3CSc3ccc(Cl)cc32)C1 (stereo unspecified) | 50 | > 25 | > 25 | 400 |  |  |
| CC(=O)N(C)C1CN(C2c3ccccc3CCc3ccccc32)C1 | 28 | > 25 | > 25 | 400 |  |  |
| c1ccc(CNC2CN(C3c4ccccc4CCc4ccccc43)C2)cc1 | > 50 | > 25 | 12 | 800 |  |  |
| CN(CC(=O)c1ccccc1)C1CN(C2c3ccccc3CCc3ccccc32)C1 | 46.8 | > 25 | 15 | > 800 |  |  |
| CNC1CN(C2c3ccccc3CCc3ccccc32)C1C (stereo unspecified) | 25 | 10.5 | 9 | 400 |  |  |
| CN(C)CCC=C1c2ccccc2CCc2ccccc21.Cl [AMITRIPTYLINE HYDROCHLORIDE] | 8 | 6.6 | 1.3 | 100 |  |  |
| CCNC1CN(C2c3ccccc3CCc3ccccc32)C1 | 16.7 | 12.5 | 10 | 200 |  |  |
| C#CC(C)(C)NC1CN(C2c3ccccc3CCc3ccccc32)C1 | 19.6 | > 25 | 9 | > 800 |  |  |
| CNC1CN(C2c3ccccc3COc3ccc(Cl)cc32)C1 (stereo unspecified) | 15.4 | > 25 | > 25 | 100 |  |  |
| NC1CN(C2c3ccccc3CCc3ccccc32)C1 | 17 | 12 | 5 | 200 |  |  |
